Experimental data as given in PMC9464482 (EuroIntervention : journal of EuroPCR in collaboration with …, 2021).
Entries after “also recorded” stand apart in the source; their conditions may differ. Read-outs that look alike come from different tables or passages of the source.

What was measured:
platelet function [1] = format: in vivo, human; settings: 15 minutes post dose
Procedure, shortened: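 Patients with STEMI were given one subcutaneous upper-arm injection before pPCI at 0.075, 0.090 or 0.110 mg/kg. Whole blood in 3.2% citrate was sampled pre-dose and at 15, 30, 45, 60, 90, 120 and 180 min, plus 240 min for cohorts 2–3. It was read on the VerifyNow P2Y12 iso-TRAP channel (3-4 μM iso-TRAP) as percent inhibition.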

platelet function [2] = assay: VerifyNow Base channel; format: in vivo, human; settings: for Base channel inhibition of platelet function, mean (min-max): 15 minutes post dose
Procedure, shortened: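 STEMI patients received a single subcutaneous dose in the upper arm before pPCI (0.075, 0.090 or 0.110 mg/kg cohorts). Citrated (3.2%) whole blood was drawn pre-dose and at 15–180 min, plus 240 min for cohorts 2–3. It was tested in the VerifyNow P2Y12 cartridge Base channel (20 μM iso-TRAP plus PAR-4 activator) as percent inhibition. Time to 50% return of platelet function was also derived.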

[3] = Whole blood pharmacokinetics of RUC-4 in STEMI patients; format: in vivo, human; settings: for maximum blood concentration (Cmax), mean±SD / tmax, median [min-max]: whole blood
Safety and tolerability = format: in vivo, human
[4] = format: in vivo, human
Procedure, shortened: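 STEMI patients in three cohorts received one weight-adjusted subcutaneous injection in the outer upper arm before pPCI, at 0.075, 0.090 or 0.110 mg/kg. Platelet counts were taken pre-dose and at 1, 24 and 72 h post dose. Other blood counts and kidney and liver function analytes were also monitored for tolerability.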

platelet function [5] = settings: Phase 1, sc; cited from earlier work
[6] = Phase 1, healthy subjects and stable CAD patients on aspirin; cited from earlier work
platelet aggregation = settings: cited from earlier work
platelet function [7] = settings: ref Bentur et al (submitted), cited from earlier work
platelet function [8] = settings: cited from earlier work
[9] = even at peak levels of ticagrelor achieved in vivo, ref Bentur et al (submitted)

With `NCC(=O)Nc1cncc(-c2nn3c(=O)cc(N4CCNCC4)nc3s2)c1` [RUC-4] as the compound, how does the “inhibition of platelet function, iso-TRAP assay, mean (min-max)” value (shortened to “inhibition … iso-TRAP assay, mean (min-max)”) (platelet function [1]; 0.075 mg/kg sc) read?
The value was 77.5% [65.7%-90.6%].

What about the “patients with high-grade (≥77%) inhibition of the VerifyNow iso-TRAP assay” value (platelet function [1]; 0.075 mg/kg sc) of the same compound?
Its value is 3/8.

What about the “inhibition … iso-TRAP assay, mean (min-max)” value (platelet function [1]; 0.090 mg/kg sc) of the same compound?
Its value is 87.5% [73.8%-93.1%].

What about the “patients with high-grade (≥77%) inhibition of the VerifyNow iso-TRAP assay” value (platelet function [1]; 0.090 mg/kg sc) of the same compound?
The value was 7/8.

What about the “inhibition … iso-TRAP assay, mean (min-max)” value (platelet function [1]; 0.110 mg/kg sc) of the same compound?
The value was 91.7% [76.4%-99.3%].

And the “patients with high-grade (≥77%) inhibition of the VerifyNow iso-TRAP assay” value (platelet function [1]; 0.110 mg/kg sc)?
The value was 7/8.

And the “Base channel inhibition of platelet function, mean (min-max)” value (“Base channel inhibition” for short) (platelet function [2]; 0.075 mg/kg sc)?
The value was 86.0% (74.2%-97.7%).

What about the “Base channel inhibition” value (platelet function [2]; 0.090 mg/kg sc) of the same compound?
Its value is 92.3% (86.8%-97.1%).

And the “Base channel inhibition” value (platelet function [2]; 0.110 mg/kg sc)?
Its value is 93.0% (81.9%-98.6%).

And the “inhibition of the Base channel assay, on average” value (platelet function [2]; within 15 minutes, sc, all cohorts)?
The value was “more than 90%”.

What about the “time at which maximum whole blood concentrations were reached, mean” value ([3]; post dose, all cohorts) of the same compound?
The value was 20 min.

What about the “maximum blood concentration (Cmax), mean±SD” value ([3]; 0.075 mg/kg sc) of the same compound?
Its value is 96.7 ± 26.0 ng/mL.

What about the “tmax, median [min-max]” value ([3]; 0.075 mg/kg sc) of the same compound?
Its value is 15 [15-16] minutes.

And the “maximum blood concentration (Cmax), mean±SD” value ([3]; 0.090 mg/kg sc)?
Its value is 152.4 ± 114.0 ng/mL.

And the “tmax, median [min-max]” value ([3]; 0.090 mg/kg sc)?
Its value is 15 [14-45] minutes.

And the “maximum blood concentration (Cmax), mean±SD” value ([3]; 0.110 mg/kg sc)?
Its value is 129.8 ± 23.3 ng/mL.

What about the “tmax, median [min-max]” value ([3]; 0.110 mg/kg sc) of the same compound?
The value was 15 [13-45] minutes.

And the “Number of patients with AEs with fatal outcome/death” value (from here on “Number … with fatal outcome/death”) (Safety and tolerability; 0.075 mg/kg sc)?
The value was 0 (0%) n/N (%).

And the “Number … with fatal outcome/death” value (Safety and tolerability; 0.090 mg/kg sc)?
The value was 0 (0%) n/N (%).

What about the “Number … with fatal outcome/death” value (Safety and tolerability; 0.110 mg/kg sc) of the same compound?
Its value is 0 (0%) n/N (%).

What about the “AEs of special interest: Injection site bruising” value (Safety and tolerability; Total, all doses) of the same compound?
Its value is 11 (41%) n/N (%).

What about the “AEs of special interest: Injection site reaction” value (Safety and tolerability; Total, all doses) of the same compound?
The value was 1 (4%) n/N (%).

What about the “AEs of special interest: Mild access-site bleeding” value (Safety and tolerability; Total, all doses) of the same compound?
Its value is 6 (22%) n/N (%).

And the “AEs of special interest: Severe access-site bleeding” value (Safety and tolerability; Total, all doses)?
Its value is 2 n/N (%).

And the “Bleeding according to BARC classification: 1” value (Safety and tolerability; Total, all doses)?
Its value is 13 n/N (%).

And the “Number … with fatal outcome/death” value (Safety and tolerability; Total, all doses)?
Its value is 0 (0%) n/N (%).

What about the “most common AEs (injection site bruising, access-site haematoma or bruising) rated as grade 1” value (Safety and tolerability; safety cohort, all doses) of the same compound?
Its value is 11/16.

And the “bruising at the RUC-4 injection site” value (Safety and tolerability; safety cohort, all doses, n=27)?
Its value is 41%.

What about the “vascular access-site haematoma or bruising” value (Safety and tolerability; safety cohort, all doses, n=27) of the same compound?
Its value is 30%.

And the “Haemoglobin (mean, SD)” value ([4]; 24 hours post dose, Cohort 1 (0.075 mg/kg), pre-dose 14.04 (0.95))?
Its value is 13.82 (2.15) g/dL.

And the “Platelet count (mean, SD)” value ([4]; 24 hours post dose, Cohort 1 (0.075 mg/kg), pre-dose 226.38 (44.59))?
The value was 211.13 (36.22) 109/L.

What about the “Haemoglobin (mean, SD)” value ([4]; 24 hours post dose, Cohort 2 (0.090 mg/kg), pre-dose 13.68 (1.17)) of the same compound?
Its value is 13.93 (1.46) g/dL.

What about the “Platelet count (mean, SD)” value ([4]; 24 hours post dose, Cohort 2 (0.090 mg/kg), pre-dose 294.44 (74.60)) of the same compound?
Its value is 273.00 (71.72) 109/L.

And the “Haemoglobin (mean, SD)” value ([4]; 24 hours post dose, Cohort 3 (0.110 mg/kg), pre-dose 14.31 (1.31))?
The value was 13.29 (2.11) g/dL.

And the “Platelet count (mean, SD)” value ([4]; 24 hours post dose, Cohort 3 (0.110 mg/kg), pre-dose 283.44 (60.85))?
Its value is 238.13 (46.07) 109/L.

And the “Haemoglobin (mean, SD)” value ([4]; 72 hours post dose /discharge, Cohort 1 (0.075 mg/kg), pre-dose 14.04 (0.95))?
The value was 14.10 (2.13) g/dL.

And the “Platelet count (mean, SD)” value ([4]; 72 hours post dose /discharge, Cohort 1 (0.075 mg/kg), pre-dose 226.38 (44.59))?
Its value is 214.88 (49.28) 109/L.

And the “Haemoglobin (mean, SD)” value ([4]; 72 hours post dose /discharge, Cohort 2 (0.090 mg/kg), pre-dose 13.68 (1.17))?
Its value is 13.96 (1.14) g/dL.

And the “Platelet count (mean, SD)” value ([4]; 72 hours post dose /discharge, Cohort 2 (0.090 mg/kg), pre-dose 294.44 (74.60))?
Its value is 281.67 (79.81) 109/L.

And the “Haemoglobin (mean, SD)” value ([4]; 72 hours post dose /discharge, Cohort 3 (0.110 mg/kg), pre-dose 14.31 (1.31))?
Its value is 13.75 (2.24) g/dL.

What about the “Platelet count (mean, SD)” value ([4]; 72 hours post dose /discharge, Cohort 3 (0.110 mg/kg), pre-dose 283.44 (60.85)) of the same compound?
Its value is 229.00 (47.76) 109/L.

And the “changes in blood counts, or in kidney or liver function analytes” value ([4]; all cohorts)?
Its value is “no clinically meaningful changes”.

And the thrombocytopaenia ([4]; first 72 hours post dose, all patients)?
The thrombocytopaenia was “No thrombocytopaenia; also recorded: None of the patients included in the study developed thrombocytopaenia; also recorded: did not produce thrombocytopaenia”.

And the “return of platelet function” value (platelet function [5])?
Its value is “within two hours”.

What about the “time to high-grade inhibition of platelet function (LTA, 20 μM ADP)” value (platelet function [5]) of the same compound?
The value was no more than 15 min.

What about the “dose up to which RUC-4 was well tolerated” value [6] of the same compound?
The value was “up to 0.075 mg/kg”.

Which results are given for `CCCCOC(=O)N1CCN(C(=O)[C@H](CP(=O)(O)O)NC(=O)c2cc(N3CC[C@H](OC)C3)nc(-c3ccccc3)n2)CC1` [Selatogrel, selatogrel]?
effect on the VerifyNow P2Y12 assay (platelet aggregation; single sc dose prior to PCI, patients with MI): inhibited; duration of effects (platelet aggregation; single sc dose): at least eight hours

Which results are given for `CC(=O)Oc1ccccc1C(=O)O` [aspirin]?
effect on the iso-TRAP assay (platelet function [7]; Supplementary Appendix 2): not affected; effect on the Base channel assay (platelet function [8]; [9]): not affected

With `CC(=O)Oc1cc2c(s1)CCN(C(C(=O)C1CC1)c1ccccc1F)C2` (centres unmarked) [prasugrel] as the compound, how does the “effect on the Base channel assay” value (platelet function [8]; doses that cause near-complete inhibition of the P2Y12 assay) read?
Its value is “do not inhibit”.

With `CCCSc1nc(N[C@@H]2C[C@H]2c2ccc(F)c(F)c2)c2nnn([C@@H]3C[C@H](OCCO)[C@@H](O)[C@H]3O)c2n1` [ticagrelor] as the compound, how does the “inhibition of the iso-TRAP assay” value (platelet function [7]; at peak levels of ticagrelor achieved in vivo) read?
Its value is “about 20%”.

What about the “effect on the Base channel assay” value (platelet function [8]; [9]) of the same compound?
The value was “not affected”.
